Reference: article PMC10797327 (RSC Advances, 2024)

What was measured:
[1] = MTT cell viability assay; assay type: cell-based, murine; details: mouse, RAW264.7 macrophage cells
Method in brief: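 RAW264.7 cells are cultured with test compound for 48 h, then viability is measured. CC50 is the concentration that reduces viability to 50%.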

[2] = test system: IL-1β; assay: IL-1β production in LPS-stimulated RAW264.7 cells; assay type: cell-based; details: Mus musculus, RAW264.7, 48 h, read-out: IC50 IL-1β
Method in brief: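 RAW264.7 macrophages stimulated with LPS and cultured for 48 h with test compound. Cytokine production is measured, and IC50 is taken as the concentration that reduces cytokine production by 50%.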

- IC50 [2]: 26.6 µM
SMILES: CC(=O)Oc1cccc2c1C(=O)c1c(OC(C)=O)cc(C(=O)O)cc1C2=O [Diacerein, diacerein]
- CC50 at 48 h [1]: 151 µM
